Viability data for 40 compounds are collected here from PubChem BioAssay.

Active and inactive are the calls of the source.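 The calls were made as follows, unless noted: active = viability at or below 30% in both replicate assays; inconclusive = viability at or below 30% in just one of the two assays; inactive = the rest.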

The nature of one test: reduced viability of SK-BR-3 breast cancer cells – cell-based, 24 h, human, pilot screen (AID 572;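 active = viability at or below 10% of carrier control in both of two separate runs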;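 also: compound exposure lasted between 18 and 24 h rather than exactly 24 h; 100% = carrier-treated control wells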). The note with it: SK-BR-3 viability, CellTiter-Glo luminescence, at 10 µM, stronger effect = lower value. For orientation: Cellular ATP, detected with luciferase, serves as a proxy for viable cell number.
One may read the viability as a read-out of living cells in per cent, often relative to untreated cells. As to `CCOC(=O)N1CCN(C(=O)CSc2nnc(-c3cc(OC)cc(OC)c3)o2)CC1`, the viability was 86.5% (inactive).
On the same count and under the same terms, the figure for `Cc1ccc2nc(NC(=O)C3CCCN(S(=O)(=O)c4cnc[nH]4)C3)sc2c1` (stereo unspecified) is 96.5% (inactive); for `C=Cn1nc(C)c2ccccc2c1=O` it is 112% (inactive).
The same measure, in the same setting: the same measure for `CCC(C)(C(=O)NC1CCCC1)N(C(=O)c1cnccn1)c1c(C)n(C)n(-c2ccccc2)c1=O` (stereo unspecified): 97% (inactive); for `Cc1ccc(NC(=O)C2CCCN(S(=O)(=O)c3cnc[nH]3)C2)c(Br)c1` (stereo unspecified): 88.5% (inactive); for `CC(=O)Nn1c(C)nnc1-n1nc(C)cc1C`: 126% (inactive).

A further test can be described thus: HUVEC growth inhibition – cell-based, human, primary screen (AID 575).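 Also: 100% = median of untreated cell wells with 0.1% DMSO on each plate.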 The note with it: HUVEC proliferation, CellTiter-Glo luminescence, 72 h; at 10 µM; stronger effect = lower value. Summed up: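 Test system – primary HUVEC, no more than 12 passages · Dosing – one dose, 10 µM final, 0.1% DMSO · Times – 72 h treatment at 37 °C · Measured by – ATP-based CellTiter-Glo luminescent read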
For `Cc1ccc(-c2nnn(CC(=O)N(CC(=O)NC3CCCCC3)c3cnc4ccccc4c3)n2)o1`, the viability is 93.3% (inactive).
Consider `COCc1nnc(NC(=O)CCCOc2ccccc2)s1`, for which the viability is 85.6% (inactive).
As to `CCc1cc2ccc(C)cc2nc1SCC(=O)N1CCN(C(=O)c2ccco2)CC1`, the viability is 70.1% (inactive).
Take `NC(=O)NC(c1ccccc1)c1ccccc1F` (stereo unspecified): the viability was 91.6% (inactive).
On the same count and under the same terms, the same measure for `CC(C)c1nnc(SCC(=O)NCc2ccco2)n1C`: 94.7% (inactive).
As to `Cn1c(=O)c2c(nc(NCCCO)n2C/C=C/c2ccccc2)n(C)c1=O`, the viability was 85.7% (inactive).
The same measure, in the same setting: the same measure for `O=C(Nc1c(-c2ccccc2)nc2ccccn12)c1ccco1`: 109% (inactive); for `Nc1nc(N2C(=O)C3CC=CCC3C2=O)nn1-c1ccccc1` (stereo unspecified): 105% (inactive); for `COc1ccc(C(=O)NCc2nnc(SCC(=O)Nc3cc(C)cc(C)c3)o2)cc1OC`: 99.6% (inactive).
Still for that read-out and setting: the same measure for `c1coc(Cn2nnnc2CN2CCN(C3CCCC3)CC2)c1`: 92.8% (inactive); for `O=C(C1CCN(c2nnnn2-c2ccccc2)CC1)N1CCN(c2ccccc2)CC1`: 85.6% (inactive).
On the same count and under the same terms, the same measure for `COC(=O)c1ccc(CNC(=O)COc2ccccc2Br)o1`: 100% (inactive).
With `CCOC(=O)C1CCCN(c2c(NCc3ccco3)c(=O)c2=O)C1` (stereo unspecified), the viability was 83.3% (inactive).
Still for that read-out and setting: the same measure for `CC1(C)NC(=O)N(CC(O)CN(Cc2ccccc2)Cc2ccccc2)C1=O` (stereo unspecified): 108% (inactive); for `O=C1c2ccccc2C(O)(Cc2ccccc2)N1Cc1ccco1` (stereo unspecified): 89% (inactive).
Still for that read-out and setting: the figure for `Cc1onc(-c2ccccc2)c1C(N)=O` is 97.7% (inactive); for `CCC1(CC)NC(=O)NC1=O` it is 85% (inactive); for `Cc1ccc2[nH]c3c(c2c1)CCc1cn[nH]c1-3` it is 66.4% (inactive).
As for `COc1ccc(C(=O)Nn2c(C3CCC3)nc3ccccc3c2=O)c(OC)c1`, the viability is 85.8% (inactive).
Still for that read-out and setting: the figure for `CCOC(=O)CSc1nnc(CCc2nc3ccccc3[nH]2)n1C` is 87.5% (inactive); for `COC(=O)c1[nH]c2cc(OC)ccc2c1NC(=O)CCN1CCCCC1` it is 116% (inactive).
Consider `Nc1nnc(C(=O)c2ccccc2N)s1`, for which the viability was 102% (inactive).
For `CCn1c(C(=O)OC)cc2c1ccn2-c1ccc(F)cc1`, the viability is 86.1% (inactive).
The same measure, in the same setting: the same measure for `CC(C)C(NC(=O)c1ccco1)C(=O)NCC(c1ccco1)N1CCCCC1` (stereo unspecified): 94.8% (inactive).
Same read-out and setting: the figure for `Cc1cc2ccccn2c1C(=O)c1ccncc1` is 106% (inactive); for `CCCCc1c(O)nc(SCCN(C)C)n(-c2ccccc2)c1=O` it is 99.5% (inactive); for `COc1ccccc1N1CCN(c2nc3ccccc3nc2C(C#N)C(=O)OC(C)C)CC1` (stereo unspecified) it is 71.6% (inactive).
The same measure, in the same setting: the same measure for `CC1CCN(Cc2ccc(-c3nn[nH]n3)cc2)CC1`: 99.6% (inactive).
Consider `CCCCCc1c(C)nc(N2CCc3ccccc32)[nH]c1=O`, for which the viability is 57.4% (inactive).
The same measure, in the same setting: the same measure for `COc1cccc(-n2c(SC3CCOC3=O)nc3ccccc3c2=O)c1` (stereo unspecified): 88.2% (inactive); for `O=C(Nc1ccccc1C(=O)N1CCCCCC1)c1cccc(S(=O)(=O)N2CCOCC2)c1`: 94.1% (inactive).
On the same count and under the same terms, the figure for `COc1cc(OC)cc(C(=O)NCCN2CCOCC2)c1` is 98.3% (inactive).
On the same count and under the same terms, the figure for `Cc1ccc(C)c(NC(=O)CC(NCCCN2CCOCC2)C(=O)O)c1` (stereo unspecified) is 106% (inactive); for `O=C(CN(C(=O)CCC(=O)Nc1nccs1)c1ccccc1F)NCC1CCCO1` (stereo unspecified) it is 105% (inactive); for `CCOC(=O)N1CCN(C(=O)CSc2nnc(-c3cc(OC)cc(OC)c3)o2)CC1` it is 92.7% (inactive).
Regarding `Cc1ccc2nc(NC(=O)C3CCCN(S(=O)(=O)c4cnc[nH]4)C3)sc2c1` (stereo unspecified), the viability is 98% (inactive).
Still for that read-out and setting: the same measure for `C=Cn1nc(C)c2ccccc2c1=O`: 105% (inactive).
On the same count and under the same terms, the figure for `CCC(C)(C(=O)NC1CCCC1)N(C(=O)c1cnccn1)c1c(C)n(C)n(-c2ccccc2)c1=O` (stereo unspecified) is 94.4% (inactive); for `Cc1ccc(NC(=O)C2CCCN(S(=O)(=O)c3cnc[nH]3)C2)c(Br)c1` (stereo unspecified) it is 88.1% (inactive); for `CC(=O)Nn1c(C)nnc1-n1nc(C)cc1C` it is 77.5% (inactive).

The nature of another test: H69AR cell proliferation blockers – human, duplicate replicates, primary screen (AID 580;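 active = viability at or under a set limit in both replicates, limit being median viability minus 3 SD, cut at about 48% in these data, passing the limit was not always enough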;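 also: 100% = mean luminescence of untreated wells and 0% = no signal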). The note with it: H69AR lung tumor cells viability, ATP luminescence, 72 h; at 10 µM; stronger effect = lower value.
As to `Cc1ccc(-c2nnn(CC(=O)N(CC(=O)NC3CCCCC3)c3cnc4ccccc4c3)n2)o1`, the viability is 96.5% (inactive).
Take `COCc1nnc(NC(=O)CCCOc2ccccc2)s1`: the viability was 98.5% (inactive).
The same measure, in the same setting: the figure for `CCc1cc2ccc(C)cc2nc1SCC(=O)N1CCN(C(=O)c2ccco2)CC1` is 64.5% (inactive); for `NC(=O)NC(c1ccccc1)c1ccccc1F` (stereo unspecified) it is 105% (inactive); for `CC(C)c1nnc(SCC(=O)NCc2ccco2)n1C` it is 79.6% (inactive).
On the same count and under the same terms, the same measure for `Cn1c(=O)c2c(nc(NCCCO)n2C/C=C/c2ccccc2)n(C)c1=O`: 83.2% (inactive); for `O=C(Nc1c(-c2ccccc2)nc2ccccn12)c1ccco1`: 103% (inactive); for `Nc1nc(N2C(=O)C3CC=CCC3C2=O)nn1-c1ccccc1` (stereo unspecified): 98.7% (inactive).
Still for that read-out and setting: the same measure for `COc1ccc(C(=O)NCc2nnc(SCC(=O)Nc3cc(C)cc(C)c3)o2)cc1OC`: 89.3% (inactive); for `c1coc(Cn2nnnc2CN2CCN(C3CCCC3)CC2)c1`: 93.2% (inactive); for `O=C(C1CCN(c2nnnn2-c2ccccc2)CC1)N1CCN(c2ccccc2)CC1`: 79% (inactive).
For `COC(=O)c1ccc(CNC(=O)COc2ccccc2Br)o1`, the viability is 103% (inactive).
On the same count and under the same terms, the same measure for `CCOC(=O)C1CCCN(c2c(NCc3ccco3)c(=O)c2=O)C1` (stereo unspecified): 94.3% (inactive); for `CC1(C)NC(=O)N(CC(O)CN(Cc2ccccc2)Cc2ccccc2)C1=O` (stereo unspecified): 92.6% (inactive); for `O=C1c2ccccc2C(O)(Cc2ccccc2)N1Cc1ccco1` (stereo unspecified): 95.7% (inactive).
For the compound `Cc1onc(-c2ccccc2)c1C(N)=O`, the viability was 100% (inactive).
The same measure, in the same setting: the figure for `CCC1(CC)NC(=O)NC1=O` is 105% (inactive); for `Cc1ccc2[nH]c3c(c2c1)CCc1cn[nH]c1-3` it is 38.4% (active); for `COc1ccc(C(=O)Nn2c(C3CCC3)nc3ccccc3c2=O)c(OC)c1` it is 111% (inactive).
Same read-out and setting: the figure for `CCOC(=O)CSc1nnc(CCc2nc3ccccc3[nH]2)n1C` is 102% (inactive).
Same read-out and setting: the same measure for `COC(=O)c1[nH]c2cc(OC)ccc2c1NC(=O)CCN1CCCCC1`: 98.2% (inactive).
For `Nc1nnc(C(=O)c2ccccc2N)s1`, the viability is 96.3% (inactive).
As to `CCn1c(C(=O)OC)cc2c1ccn2-c1ccc(F)cc1`, the viability is 83% (inactive).
The same measure, in the same setting: the figure for `CC(C)C(NC(=O)c1ccco1)C(=O)NCC(c1ccco1)N1CCCCC1` (stereo unspecified) is 93.9% (inactive); for `Cc1cc2ccccn2c1C(=O)c1ccncc1` it is 87.9% (inactive).
As to `CCCCc1c(O)nc(SCCN(C)C)n(-c2ccccc2)c1=O`, the viability was 102% (inactive).
On the same count and under the same terms, the same measure for `COc1ccccc1N1CCN(c2nc3ccccc3nc2C(C#N)C(=O)OC(C)C)CC1` (stereo unspecified): 80.3% (inactive); for `CC1CCN(Cc2ccc(-c3nn[nH]n3)cc2)CC1`: 95% (inactive); for `CCCCCc1c(C)nc(N2CCc3ccccc32)[nH]c1=O`: 94.6% (inactive).
Regarding `COc1cccc(-n2c(SC3CCOC3=O)nc3ccccc3c2=O)c1` (stereo unspecified), the viability was 94.4% (inactive).
On the same count and under the same terms, the figure for `O=C(Nc1ccccc1C(=O)N1CCCCCC1)c1cccc(S(=O)(=O)N2CCOCC2)c1` is 95.5% (inactive); for `COc1cc(OC)cc(C(=O)NCCN2CCOCC2)c1` it is 94.1% (inactive).
As to `Cc1ccc(C)c(NC(=O)CC(NCCCN2CCOCC2)C(=O)O)c1` (stereo unspecified), the viability is 88.3% (inactive).
The same measure, in the same setting: the figure for `O=C(CN(C(=O)CCC(=O)Nc1nccs1)c1ccccc1F)NCC1CCCO1` (stereo unspecified) is 100% (inactive); for `CCOC(=O)N1CCN(C(=O)CSc2nnc(-c3cc(OC)cc(OC)c3)o2)CC1` it is 85.7% (inactive).
Same read-out and setting: the same measure for `Cc1ccc2nc(NC(=O)C3CCCN(S(=O)(=O)c4cnc[nH]4)C3)sc2c1` (stereo unspecified): 81.9% (inactive); for `C=Cn1nc(C)c2ccccc2c1=O`: 90.1% (inactive); for `CCC(C)(C(=O)NC1CCCC1)N(C(=O)c1cnccn1)c1c(C)n(C)n(-c2ccccc2)c1=O` (stereo unspecified): 91.4% (inactive).
On the same count and under the same terms, the figure for `Cc1ccc(NC(=O)C2CCCN(S(=O)(=O)c3cnc[nH]3)C2)c(Br)c1` (stereo unspecified) is 101% (inactive); for `CC(=O)Nn1c(C)nnc1-n1nc(C)cc1C` it is 97.8% (inactive).
